In ChEMBL document CHEMBL4368878 (Medchemcomm, 2018):
The source made the active and inactive calls. No cut-off for these calls is given here.

Tests used:
Cannabinoid receptor 2 [1] = biological target: T1, Cannabinoid receptor 2 (Homo sapiens, UniProt P34972); test: Displacement of [3H]CP55940 from recombinant human CB2 receptor expressed in HEK293 cell membranes at 10 uM measured after 90 mins relative to control
Cannabinoid receptor 2 [2] = biological target: T1, Cannabinoid receptor 2; test: Displacement of [3H]CP55940 from recombinant human CB2 receptor expressed in HEK293 cell membranes measured after 90 mins
Outline: (§1)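 Membranes from HEK-293 cells stably expressing human recombinant CB1 (Bmax 2.5 pmol/mg protein) or CB2 (Bmax 4.7 pmol/mg protein). [3H]-CP-55,940 was used at 0.14 nM for CB1 (Kd 0.18 nM) and 0.084 nM for CB2 (Kd 0.31 nM), with increasing test concentrations, 90 min at 30 °C. Non-specific binding was set with 10 μM WIN 55212-2. Ki came from IC50 via Cheng–Prusoff; n ≥ 3, mean ± SEM. SI = CB1 Ki / CB2 Ki.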

[3] = biological target: Cannabinoid receptor 1 (CB1) (Homo sapiens, UniProt P21554); test: Displacement of [3H]CP55940 from recombinant human CB1 receptor expressed in HEK293 cell membranes at 10 uM measured after 90 mins relative to control; settings: probe [3H]CP55940
Cannabinoid receptor 1 = Cannabinoid receptor 1 (Homo sapiens, UniProt P21554); test: Displacement of [3H]CP55940 from recombinant human CB1 receptor expressed in HEK293 cell membranes measured after 90 mins; outline: as §1
Homo sapiens = species on record: Homo sapiens; test: Selectivity index, ratio of Ki for displacement of [3H]CP55940 from recombinant human CB1 receptor expressed in HEK293 cell membranes to Ki for displacement of [3H]CP55940 from recombinant human CB2 receptor expressed in HEK293 cell membranes; outline: as §1
Cannabinoid receptor 2 [4] = biological target: T1, Cannabinoid receptor 2; test: Antagonist/inverse agonist activity at recombinant human CB2 receptor expressed in HEK293 cell membranes assessed as increase in NKH-477-induced cAMP accumulation measured after 30 mins by luminescence assay; format: functional, cell-based
Cannabinoid receptor 2 [5] = biological target: T1, Cannabinoid receptor 2; test: Antagonist/inverse agonist activity at recombinant human CB2 receptor expressed in HEK293 cell membranes assessed as increase in NKH-477-induced cAMP accumulation preincubated followed by CB2 agonist JWH-133 addition and measured after 30 mins by luminescence assay; format: functional, cell-based

T1 sequence (P34972 whole entry): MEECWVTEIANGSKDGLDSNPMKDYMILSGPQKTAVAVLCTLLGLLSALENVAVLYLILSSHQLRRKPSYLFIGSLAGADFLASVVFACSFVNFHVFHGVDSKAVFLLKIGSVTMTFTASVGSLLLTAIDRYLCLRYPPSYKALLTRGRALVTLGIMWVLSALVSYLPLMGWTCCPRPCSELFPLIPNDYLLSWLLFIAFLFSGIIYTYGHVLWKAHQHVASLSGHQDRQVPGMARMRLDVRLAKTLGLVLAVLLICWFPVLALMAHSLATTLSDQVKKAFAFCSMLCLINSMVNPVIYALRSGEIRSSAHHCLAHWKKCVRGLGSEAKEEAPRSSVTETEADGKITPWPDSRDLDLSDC
Chain of Cannabinoid receptor 1 (CB1) (P21554 whole entry): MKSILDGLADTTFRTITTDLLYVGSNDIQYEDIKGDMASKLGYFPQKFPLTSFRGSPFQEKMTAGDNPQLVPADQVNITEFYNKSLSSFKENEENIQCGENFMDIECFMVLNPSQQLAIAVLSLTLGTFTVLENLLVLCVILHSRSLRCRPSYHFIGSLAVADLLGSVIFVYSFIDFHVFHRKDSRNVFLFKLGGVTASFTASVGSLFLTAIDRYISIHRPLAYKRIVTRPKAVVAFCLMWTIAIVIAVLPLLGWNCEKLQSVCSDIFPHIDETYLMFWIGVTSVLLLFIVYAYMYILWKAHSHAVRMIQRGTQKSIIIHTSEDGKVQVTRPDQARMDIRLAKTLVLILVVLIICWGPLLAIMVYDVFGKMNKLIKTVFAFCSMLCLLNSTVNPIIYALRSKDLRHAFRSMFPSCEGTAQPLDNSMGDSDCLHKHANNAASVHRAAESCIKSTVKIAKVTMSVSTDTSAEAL
Chain of Cannabinoid receptor 1 (P21554 whole entry): as above

Structure (SMILES) | inhibition (Cannabinoid receptor 2 [1]) [%] | Ki (Cannabinoid receptor 2 [2]) [µM] | inhibition at 1.5 h, 10 µM [3] [%] | Ki (Cannabinoid receptor 1) [µM] | Ratio Ki (Homo sapiens) | Activity (Cannabinoid receptor 2 [4]) | Activity (Cannabinoid receptor 2 [5])
COc1ccc(Cc2nc3cc(C(F)(F)F)ccc3n2C[C@@H]2CCCN3CCCC[C@H]23)cc1 | 19.7 | > 10 | 5.5 | > 10 |  |  | 
Clc1ccc2c(c1)nc(Cn1nc3ccccc3n1)n2CC[C@@H]1CCCN2CCCC[C@H]12 | 10.1 | > 10 | 17.6 | > 10 |  |  | 
CCN(CC)CCCn1c(Cn2nc3ccccc3n2)nc2cc(C(C)=O)ccc21 | 17.5 | > 10 | 15 | > 10 |  |  | 
CCN(CC)CCCn1c(Cc2ccc(OC)cc2)nc2cc(C(F)(F)F)ccc21 | 16.8 | > 10 | 19.2 | > 10 |  |  | 
CCN(CC)CCn1c(-c2ccc(OC)cc2)nc2cc(C(F)(F)F)ccc21 | 46.9 | > 10 | 1.95 | > 10 |  |  | 
COCCn1c(Cc2ccc(Cl)c(Cl)c2)nc2cc(C(F)(F)F)ccc21 | 53.8 | 10 | 41.4 | > 10 | > 1 |  | 
COc1ccc(Cc2nc3cc(C(C)=O)ccc3n2C[C@@H]2CCCN3CCCC[C@H]23)cc1 | 15.6 | > 10 | 47.6 | > 10 |  |  | 
CCCCn1c(Cc2ccc(Cl)c(Cl)c2)nc2cc(C(F)(F)F)ccc21 | 94.3 | 0.37 | 53.9 | 10 | 27 | Active | Active
